In ChEMBL document CHEMBL5338774, “Quinazoline-2-Carboxamides as Selective PET Radiotracers for Matrix Metalloproteinase-13 Imaging in Atherosclerosis” (J Med Chem, 2023):

Experiments:
[1] = Tmax in western atherogenic diet fed ApoE-/- mouse blood at […], iv administered as bolus injection measured for 60 mins by PET analysis; type: ADME, organism-based; details: in vivo, 1 h
How it was run: (§1)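 A 10 min transmission scan preceded tail-vein IV bolus of radiotracer (~7.5 MBq, over 30 s) in diet-fed ApoE-/- mice. Dynamic whole-body PET ran for 60 min (4×15 s, 4×1 min, 11×5 min frames), corrected for attenuation and scatter, 3D-OSEM/MAP reconstruction. Volumetric organ ROIs gave %ID·cc⁻¹ time-activity curves; n = 2 per group.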

[2] = Stability of compound in 10% EtOH/saline assessed as compound degradation measured upto 75 mins by analytical radio-HPLC analysis; type: physicochemical; details: buffer, 1.25 h
How it was run: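 Radiotracer formulated in 10% EtOH/0.9% saline was held at room temperature up to 75 min. Samples were analysed by analytical radio-HPLC (C18, 0.1 M ammonium formate/ACN gradient, 1 mL·min⁻¹).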

[3] = Octanol/PBS distribution coefficient, logD of compound at pH 7.4 incubated for 10 mins under shaking condition by gamma counter analysis; type: physicochemical
How it was run: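 Radiotracer partitioning between 1-octanol and 1× PBS at pH 7.4. Mean ± standard error of two independent experiments, each in quadruplicate.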

[4] = Drug distribution in western atherogenic diet fed ApoE-/- mouse myocardium assessed as myocardial retention at […], iv administered as bolus injection measured for 60 mins by PET analysis; type: ADME, organism-based; details: in vivo, 1 h; how it was run: as §1
[5] = Drug distribution in western atherogenic diet fed ApoE-/- mouse liver at […], iv administered as bolus injection measured for 60 mins by PET analysis; type: ADME, organism-based; details: in vivo, 1 h; how it was run: as §1
[6] = Drug distribution in western atherogenic diet fed ApoE-/- mouse kidney at […], iv administered as bolus injection measured for 60 mins by PET analysis; type: ADME, organism-based; details: in vivo, 1 h; how it was run: as §1
[7] = Drug excretion in western atherogenic diet fed ApoE-/- mouse urine at […], iv administered as bolus injection measured for 60 mins by PET analysis; type: ADME, organism-based; details: in vivo, 1 h; how it was run: as §1
[8] = Drug distribution in western atherogenic diet fed ApoE-/- mouse blood assessed as compound remaining at […], iv administered as bolus injection measured for 30 mins by gamma counter analysis; type: ADME, organism-based; details: in vivo, 0.5 h
How it was run: (§2)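 Diet-fed male ApoE-/- mice (39 ± 5 g, n = 4-6) under 2% isoflurane received radiotracer (~7.5 MBq, 100-200 µL) IV by tail-vein bolus over 30 s. After 30 min, blood was taken by cardiac puncture, then PBS/formalin perfusion and organ dissection. Uptake is decay-corrected %ID normalized to tissue mass (%ID/g).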

[9] = Drug distribution in western atherogenic diet fed ApoE-/- mouse blood assessed as compound remaining at 14 to 16 MBq, iv administered as bolus injection measured for 150 mins by gamma counter analysis; type: ADME, organism-based; details: in vivo, 2.5 h, dose 14-16 MBq
[10] = Drug distribution in western atherogenic diet fed ApoE-/- mouse myocardium assessed as compound remaining at […], iv administered as bolus injection measured for 30 mins by gamma counter analysis; type: ADME, organism-based; details: in vivo, 0.5 h; how it was run: as §2
[11] = Drug distribution in western atherogenic diet fed ApoE-/- mouse liver at […], iv administered as bolus injection measured for 30 mins by gamma counter analysis; type: ADME, organism-based; details: in vivo, 0.5 h; how it was run: as §2
[12] = Drug distribution in western atherogenic diet fed ApoE-/- mouse bone at […], iv administered as bolus injection measured for 30 mins by gamma counter analysis; type: ADME, organism-based, Bone element; details: in vivo, 0.5 h; how it was run: as §2
[13] = Drug distribution in western atherogenic diet fed ApoE-/- mouse brain at […], iv administered as bolus injection measured for 30 mins by gamma counter analysis; type: ADME, organism-based; details: in vivo, 0.5 h; how it was run: as §2
[14] = Drug distribution in western atherogenic diet fed ApoE-/- mouse fat tissue at […], iv administered as bolus injection measured for 30 mins by gamma counter analysis; type: ADME, organism-based, Adipose tissue; details: in vivo, 0.5 h; how it was run: as §2
[15] = Drug distribution in western atherogenic diet fed ApoE-/- mouse lung at […], iv administered as bolus injection measured for 30 mins by gamma counter analysis; type: ADME, organism-based; details: in vivo, 0.5 h; how it was run: as §2
[16] = Drug distribution in western atherogenic diet fed ApoE-/- mouse muscle tissue at […], iv administered as bolus injection measured for 30 mins by gamma counter analysis; type: ADME, organism-based; details: in vivo, 0.5 h; how it was run: as §2
[17] = Drug distribution in western atherogenic diet fed ApoE-/- mouse spleen at […], iv administered as bolus injection measured for 30 mins by gamma counter analysis; type: ADME, organism-based; details: in vivo, 0.5 h; how it was run: as §2
[18] = Drug distribution in western atherogenic diet fed ApoE-/- mouse stomach at […], iv administered as bolus injection measured for 30 mins by gamma counter analysis; type: ADME, organism-based; details: in vivo, 0.5 h; how it was run: as §2
[19] = Drug distribution in western atherogenic diet fed ApoE-/- mouse pancreas at […], iv administered as bolus injection measured for 30 mins by gamma counter analysis; type: ADME, organism-based; details: in vivo, 0.5 h; how it was run: as §2
[20] = (§3) Stability in western atherogenic diet fed ApoE-/- mouse plasma assessed as intact compound level at ~75 MBq, iv administered as bolus injection and measured after 30 mins by gamma counter analysis; type: ADME, organism-based; details: read-out: Stability
How it was run: (§4)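 Blood was drawn by cardiac puncture into K₂EDTA tubes 30 min after IV radiotracer in diet-fed ApoE-/- mice. Optional IV pretreatment 15 min before: unlabelled analogue 2.5 mg/kg or WAY170523 7.5 mg/kg. Pooled protein-free plasma was spiked with standard and run on radio-HPLC (C18, ammonium formate/ACN). Fractions were collected each minute and gamma-counted to give the parent fraction.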

[21] = as §3, with “injection pretreated with 6-fluoro-N-(4-fluoro-3-methylphenyl)methyl)-5-(2-fluoroethoxy)-4-oxo-3,4-dihydroquinazoline-2-carboxamide followed by tracer addition” for “injection”; type: ADME, organism-based; details: read-out: Stability; how it was run: as §4
[22] = as §3, with “injection pretreated with N-(2-(4-(N-benzyl-N-(2-(hydroxycarbamoyl)-4,6-dimethylphenyl)sulfamoyl)phenoxy)ethyl)benzofuran-2-carboxamide followed by tracer addition” for “injection”; type: ADME, organism-based; details: read-out: Stability; how it was run: as §4
[23] = Drug distribution in western atherogenic diet fed ApoE-/- mouse aortic plaques at […], iv administered as bolus injection measured for 30 mins by Oil Red O staining based autoradiography; type: ADME, organism-based, Aorta; details: in vivo, 0.5 h
How it was run: (§5)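 Male ApoE-/- mice were fed a western atherogenic diet from 8 weeks of age for 13-16 weeks. Radiotracer (~7.5 MBq) was given IV by tail-vein bolus over 30 s. Blocking: unlabelled tracer analogue (2.5 mg/kg; DMA/propylene glycol/PEG400/water) or WAY170523 (7.5 mg/kg; DMSO/PEG400/water), both IV 15 min before. At 30 min, perfused aortae were exposed to a phosphor screen for 10 half-lives (%ID·mm⁻²), with ORO staining.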

[24] = (§6) Drug distribution in western atherogenic diet fed ApoE-/- mouse aortic plaques at […], iv administered as bolus injection pretreated with 6-fluoro-N-(4-fluoro-3-methylphenyl)methyl)-5-(2-fluoroethoxy)-4-oxo-3,4-dihydroquinazoline-2-carboxamide for 15 mins followed by tracer addition and measured after 30 mins by Oil Red O staining based autoradiography; type: ADME, organism-based, Aorta; details: in vivo, 0.5 h; how it was run: as §5
[25] = (§7) Drug distribution in western atherogenic diet fed ApoE-/- mouse aortic plaques at […], iv administered as bolus injection pretreated with N-(2-(4-(N-benzyl-N-(2-(hydroxycarbamoyl)-4,6-dimethylphenyl)sulfamoyl)phenoxy)ethyl)benzofuran-2-carboxamide for 15 mins followed by tracer addition and measured after 30 mins by Oil Red O staining based autoradiography; type: ADME, organism-based, Aorta; details: in vivo, 0.5 h; how it was run: as §5
[26] = as §6, with “plaques assessed as reduction in radioactivity” for “plaques”, “autoradiography relative to control” for “autoradiography”; type: ADME, organism-based, Aorta; set-up: scale not given: the % may be the effect or the level left; details: in vivo, 0.5 h; how it was run: as §5
[27] = as §7, with “plaques assessed as reduction in radioactivity” for “plaques”, “autoradiography relative to control” for “autoradiography”; type: ADME, organism-based, Aorta; set-up: scale not given: the % may be the effect or the level left; details: in vivo, 0.5 h; how it was run: as §5

Tmax [1]: 37.5 s
Stability [2]: Stable
logD at 10 min [3]: 3.09
Drug uptake [4]: < 0.5 %ID/cc
Drug uptake [5]: 6.43 %ID/cc
Drug uptake [6]: 4.42 %ID/cc
Drug excretion [7]: Active
Drug uptake [8]: 3.28 % ID/g
Drug uptake [9]: Active
Drug uptake [10]: ~ 1 % ID/g
Drug uptake [11]: 3.32 % ID/g
Drug uptake [12]: ~ 2 % ID/g
Drug uptake [13]: ~ 2 % ID/g
Drug uptake [14]: ~ 2 % ID/g
Drug uptake [15]: ~ 2 % ID/g
Drug uptake [16]: ~ 2 % ID/g
Drug uptake [17]: ~ 2 % ID/g
Drug uptake [18]: ~ 2 % ID/g
Drug uptake [19]: 2.14 % ID/g
remaining at 0.5 h [20]: 78%
remaining at 0.5 h [21]: 78%
remaining at 0.5 h [22]: 87%
Drug uptake [23]: 270 %ID.m^-2
Drug uptake [24]: 208.2 %ID.m^-2
Drug uptake [25]: 173.4 %ID.m^-2
Activity [26]: 23%
Activity [27]: 36%
Structure (SMILES): Cc1cc(CNC(=O)c2nc3ccc(F)c(OCC[18F])c3c(=O)[nH]2)ccc1F
